Results taken from ChEMBL document CHEMBL2429791, “Preparation of asymmetric urea derivatives that target prostate-specific membrane antigen for SPECT imaging” (J Med Chem, 2013).

Experiments:
Format in all cases: ADME, organism-based
[1] = Ratio of drug level in human PC3 cells xenografted in C.B.-17/Icr +/+ Jcl mouse to blood of C.B.-17/Icr +/+ Jcl mouse xenografted with human LNCAP and PC3 cells at 25.9 MBq, iv after 6 hrs; details: PC3 tumour xenograft relative to blood
Procedure, shortened: (§1)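 Mice (22–24 g) carried PC-3 (right shoulder) and LNCaP (left shoulder) tumors, raised by injecting 1–5 × 10⁶ cells in 1:1 PBS/Matrigel and used at about 5–10 mm diameter. [¹²⁵I]-tracer was given via the tail vein, n=4 per time point, and mice were decapitated at 2 min, 30 min, 1, 3 or 6 h. Tissues were weighed and γ-counted as %ID/g. Tumor/blood and tumor/muscle ratios were taken from %ID/g, mean ± SD.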

Kidney [2] = experiment: Biodistribution in kidney of C.B.-17/Icr […] Jcl mouse xenografted with human LNCAP and PC3 cells at 25.9 MBq, iv after 1 hr; details: in vivo
Procedure, shortened: (§2)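 ¹²⁵I-labelled tracer given iv by tail vein to mice (22–24 g) bearing LNCaP (left shoulder) and PC-3 (right shoulder) xenografts of about 5–10 mm, grown from 1–5 × 10⁶ cells in 1:1 Matrigel. n=4 per time point; decapitated at 2 min, 30 min, 1, 3, 6 h. Tissues weighed and counted; uptake as %ID/g, mean ± SD.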

LNCaP [3] = experiment: Biodistribution in LNCAP cells in C.B.-17/Icr +/+ Jcl mouse xenografted with human LNCAP and PC3 cells at 25.9 MBq, iv after 6 hrs; details: in vivo; procedure, shortened: as §2
Heart = experiment: Biodistribution in heart of C.B.-17/Icr +/+ Jcl mouse xenografted with human LNCAP and PC3 cells at 25.9 MBq, iv after 1 hr; details: in vivo; procedure, shortened: as §2
Nucleic Acid [4] = experiment: Ratio of drug level in human PC3 cells xenografted in C.B.-17/Icr +/+ Jcl mouse to muscle of C.B.-17/Icr +/+ Jcl mouse xenografted with human LNCAP and PC3 cells at 25.9 MBq, iv after 6 hrs; details: in vivo; procedure, shortened: as §1
[5] = Ratio of drug level in human PC3 cells xenografted in C.B.-17/Icr +/+ Jcl mouse to blood of C.B.-17/Icr +/+ Jcl mouse xenografted with human LNCAP and PC3 cells at 25.9 MBq, iv after 1 hr; details: PC3 tumour xenograft relative to blood; procedure, shortened: as §1
Kidney [6] = experiment: Drug excretion in C.B.-17/Icr […] Jcl mouse kidney xenografted with human LNCAP and PC3 cells at 25.9 MBq, iv; details: in vivo
Blood [7] = experiment: Biodistribution in blood of C.B.-17/Icr +/+ Jcl mouse xenografted with human LNCAP and PC3 cells at 25.9 MBq, iv after 3 hrs; details: in vivo; procedure, shortened: as §2
Blood [8] = experiment: Biodistribution in blood of C.B.-17/Icr scid/scid Jcl mouse xenografted with human LNCAP and PC3 cells at 25.9 MBq, iv after 2 mins; details: in vivo
Thyroid gland = experiment: Biodistribution in thyroid of C.B.-17/Icr +/+ Jcl mouse xenografted with human LNCAP and PC3 cells at 25.9 MBq, iv after 1 hr; details: in vivo
Procedure, shortened: (§3)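 Radioiodinated (¹²⁵I) tracer given by tail-vein injection to mice bearing LNCaP (left shoulder) and PC-3 (right shoulder) xenografts, 22–24 g, grown to about 5–10 mm. Groups of n=4 were decapitated at 2 min, 30 min, 1 h, 3 h or 6 h. Tissues were weighed and counted, and uptake was expressed as %ID/g (mean ± SD).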

Spleen [9] = experiment: Biodistribution in spleen of C.B.-17/Icr +/+ Jcl mouse xenografted with human LNCAP and PC3 cells at 25.9 MBq, iv after 2 mins; details: in vivo; procedure, shortened: as §3
Nucleic Acid [10] = experiment: Ratio of drug level in human LNCAP cells xenografted in C.B.-17/Icr +/+ Jcl mouse to muscle of C.B.-17/Icr +/+ Jcl mouse xenografted with human LNCAP and PC3 cells at 25.9 MBq, iv after 2 mins; details: in vivo
Procedure, shortened: (§4)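 Tumor-to-blood and tumor-to-muscle ratios were calculated from %ID/g values in ¹²⁵I-tracer biodistribution in LNCaP/PC-3 xenografted mice. Tail-vein dosing, n=4 per time point, sacrifice at 2 min, 30 min, 1, 3 or 6 h.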

Liver = experiment: Biodistribution in liver of C.B.-17/Icr […] Jcl mouse xenografted with human LNCAP and PC3 cells at 25.9 MBq, iv after 3 hrs; details: in vivo; procedure, shortened: as §2
LNCaP [11] = experiment: Biodistribution in LNCAP cells in C.B.-17/Icr +/+ Jcl mouse xenografted with human LNCAP and PC3 cells at 25.9 MBq, iv after 30 mins in presence of 2-PMPA; details: in vivo, 0.5 h
Procedure, shortened: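 Blocking study: ¹²⁵I-labelled tracer coinjected iv by tail vein with 2-PMPA (50 mg/kg) in LNCaP/PC-3 xenograft-bearing mice (22–24 g). Mice decapitated 30 min after injection; tissues weighed and counted; uptake as %ID/g.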

Kidney [12] = experiment: Biodistribution in kidney of C.B.-17/Icr […] Jcl mouse xenografted with human LNCAP and PC3 cells at 25.9 MBq, iv after 6 hrs; details: in vivo; procedure, shortened: as §2
Stomach [13] = experiment: Biodistribution in stomach of C.B.-17/Icr +/+ Jcl mouse xenografted with human LNCAP and PC3 cells at 25.9 MBq, iv after 30 mins; details: in vivo, 0.5 h; procedure, shortened: as §3
Spleen [14] = experiment: Biodistribution in spleen of C.B.-17/Icr scid/scid Jcl mouse xenografted with human LNCAP and PC3 cells at 25.9 MBq, iv after 30 mins in presence of 2-PMPA; details: in vivo, 0.5 h
Procedure, shortened: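 Blocking study: the ¹²⁵I tracer was coinjected via the tail vein with 2-PMPA (50 mg/kg) into LNCaP/PC-3 tumor-bearing mice, 22–24 g. Mice were decapitated 30 min after injection. Tissues were weighed and counted, giving %ID/g.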

Muscle tissue = experiment: Biodistribution in muscle of C.B.-17/Icr +/+ Jcl mouse xenografted with human LNCAP and PC3 cells at 25.9 MBq, iv after 30 mins; details: in vivo, 0.5 h; procedure, shortened: as §3
Stomach [15] = experiment: Biodistribution in stomach of C.B.-17/Icr +/+ Jcl mouse xenografted with human LNCAP and PC3 cells at 25.9 MBq, iv after 1 hr; details: in vivo; procedure, shortened: as §3
Blood [16] = experiment: Biodistribution in blood of C.B.-17/Icr +/+ Jcl mouse xenografted with human LNCAP and PC3 cells at 25.9 MBq, iv after 30 mins; details: in vivo, 0.5 h; procedure, shortened: as §2
Lung = experiment: Biodistribution in lung of C.B.-17/Icr +/+ Jcl mouse xenografted with human LNCAP and PC3 cells at 25.9 MBq, iv after 3 hrs; details: in vivo; procedure, shortened: as §3
Nucleic Acid [17] = experiment: Ratio of drug level in human PC3 cells xenografted in C.B.-17/Icr +/+ Jcl mouse to muscle of C.B.-17/Icr +/+ Jcl mouse xenografted with human LNCAP and PC3 cells at 25.9 MBq, iv after 1 hr; details: in vivo; procedure, shortened: as §1
Intestine = experiment: Biodistribution in intestine of C.B.-17/Icr +/+ Jcl mouse xenografted with human LNCAP and PC3 cells at 25.9 MBq, iv after 3 hrs; details: in vivo; procedure, shortened: as §2
[18] = Ratio of drug level in human LNCAP cells xenografted in C.B.-17/Icr +/+ Jcl mouse to blood of C.B.-17/Icr +/+ Jcl mouse xenografted with human LNCAP and PC3 cells at 25.9 MBq, iv after 2 mins; details: LNCAP tumour xenograft relative to blood; procedure, shortened: as §4

Kp at 6 h [1]: 0.4
Drug uptake (Kidney [2]): 92.8 % ID/g
Drug uptake (LNCaP [3]): 6.7 % ID/g
Drug uptake (Heart): 1.3 % ID/g
Ratio (Nucleic Acid [4]): 2.1
Kp at 1 h [5]: 0.7
Drug excretion (Kidney [6]): Active
Drug uptake (Blood [7]): 0.7 % ID/g
Drug uptake (Blood [8]): 8.9 % ID/g
Drug uptake (Thyroid gland): 0.01 %ID
Drug uptake (Spleen [9]): 12.5 % ID/g
Ratio (Nucleic Acid [10]): 2.9
Drug uptake (Liver): 9 % ID/g
Drug uptake (LNCaP [11]): Not Active
Drug uptake (Kidney [12]): 97.1 % ID/g
Drug uptake (Stomach [13]): 2.2 %ID
Drug uptake (Spleen [14]): Not Active
Drug uptake (Muscle tissue): 0.6 % ID/g
Drug uptake (Stomach [15]): 1 %ID
Drug uptake (Blood [16]): 1.3 % ID/g
Drug uptake (Lung): 1.2 % ID/g
Ratio (Nucleic Acid [17]): 1.6
Drug uptake (Intestine): 5.8 % ID/g
Kp at 2 min [18]: 0.6
Compound: O=C(O)CC[C@H](NC(=O)N[C@@H](CSC1CC(=O)N(CCCC[C@H](NC(=O)CNC(=O)c2cccc([125I])c2)C(=O)O)C1=O)C(=O)O)C(=O)O (some centres undefined)
